Source: PubChem BioAssay (Johns Hopkins Ion Channel Center)
A selection: hits, their analogues and other compounds. The true share with any hit is near 3.7%.
KCNK3 inh – human KCNK3 channel inhibition, primary screen | 340,000 tested, 0.84% active | AID 602410 | B-score at 10 µM | CHO-KCNK3 thallium flux, FluxOR fluorescence; hits give low values | O14649;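 active means B-score under library mean minus 4 SD, starting fluorescence ratio at most library mean plus 5 SD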;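 further: more negative B-score means stronger inhibition of thallium flux through KCNK3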
KCNQ1 act – human KCNQ1 channel potentiation or activation; P51787; CHO-K1 KCNQ1, thallium flux FluxOR fluorescence; hits give high values; B-score at 10 µM; 310,000 tested, 0.35% active; AID 2648;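 active means fluorescence ratio B-score, a plate-corrected score, at least three library SD, with initial intensity B-score within 5 SD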
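System: Stable KCNQ1 CHO-K1 line | Incubation: 90 min dye loading and 20 min compound exposure, both at room temperature | Measure: Ratio B score | Medium: Assay buffer for compound exposure, DMSO matched across wells | Compound dosing: Single-concentration screen | Probe or stimulus: K+/Tl+ depolarizing stimulus | Measured by: Kinetic FluxOR fluorescence, 10 s baseline plus 110 s post-stimulus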
KCNQ1 block – inhibitors of human KCNQ1 potassium channel | CHO-K1 KCNQ1, FluxOR thallium flux fluorescence; hits give high values | 310,000 tested, 1.3% active | AID 2642 | B-score at 10 µM | P51787;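 active means compounds whose thallium flux B-score, printed positive for inhibition, exceeds three library SD while starting fluorescence stays within three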;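 further: channel opened by potassium depolarization with thallium stimulus after 20 min compound exposure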
Kir21 block – blocks the mouse Kir2.1 inward-rectifier potassium channel | P35561 | HEK293-Kir2.1, FluxOR thallium flux fluorescence; hits give low values | B-score at 10 µM | 310,000 tested, 0.85% active | AID 1672;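 active means fluorescence ratio B-score at or below minus 3 SD of library scores, with starting-brightness B-score within 2 SD, cut at about -4.2 in these data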;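 further: channel flux triggered by added potassium and thallium sulfate stimulus; B-score of peak minus minimum fluorescence over baseline after thallium stimulus; more negative B-score means stronger Kir2.1 block with less thallium influx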
hERG protect – hERG (human) protection from proarrhythmic block; Q12809; CHO-hERG, FluxOR thallium flux, dofetilide IC70 present; activation (rescue from dofetilide block), less the hit threshold, % at 10 µM; 310,000 tested, 0.51% active; AID 1511;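 active means activation above the mean of controls blocked by dofetilide plus 5 SD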;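 further: thallium influx through hERG after potassium depolarization seen as dye fluorescence rise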
KCNK9 block – human KCNK9 channel inhibition; Q9NPC2; HEK293 KCNK9, FluxOR thallium flux fluorescence; hits give low values; B-score at 10 µM; 310,000 tested, 1.2% active;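 active means ratio B-score over 3 SD below the library mean, with starting fluorescence within 5 SD of its mean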;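 further: negative B-score means less thallium flux so channel inhibition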
Target sequence (Q9NPC2 whole entry, looked up): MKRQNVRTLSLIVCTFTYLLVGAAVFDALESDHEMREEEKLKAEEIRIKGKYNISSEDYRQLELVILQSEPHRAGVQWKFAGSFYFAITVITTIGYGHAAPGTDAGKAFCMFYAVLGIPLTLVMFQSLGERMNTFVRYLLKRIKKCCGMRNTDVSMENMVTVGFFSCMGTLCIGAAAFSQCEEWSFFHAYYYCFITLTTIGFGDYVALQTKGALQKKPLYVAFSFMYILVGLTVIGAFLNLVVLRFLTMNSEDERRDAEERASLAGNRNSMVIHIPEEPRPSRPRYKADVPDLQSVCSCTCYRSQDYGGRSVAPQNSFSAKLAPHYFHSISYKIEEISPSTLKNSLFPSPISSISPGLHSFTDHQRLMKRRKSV
KCNK9 inh conf – confirmation of human KCNK9 potassium channel inhibitors | shares compounds with KCNK9 block | HEK293 KCNK9 cells, FluxOR thallium flux fluorescence | 4,900 tested, 43% active | inhibition, % at 10 µM;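 active means thallium signal inhibited by more than 5 SD of the compound-free buffer control wells, on both duplicate plates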
Kir2-1 spec – tests whether KCNK9 modulators also affect mouse Kir2.1 | 4,900 tested, 4% active | Kir2.1 cells, FluxOR thallium flux fluorescence | inhibition, % at 10 µM | shares compounds with KCNK9 block;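 active means thallium signal drop more than 5 SD beyond the mean of the no-compound control wells, seen in both duplicate plates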;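 further: signal is fluorescence rise after thallium addition divided by baseline fluorescence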
HEK293 Tl ctr – non-induced cell nonspecific activity of KCNK9 modulators. 4,900 tested, 40% active. shares compounds with KCNK9 block. non-induced KCNK9-HEK293, FluxOR thallium flux. inhibition, % at 10 µM;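 active means thallium signal drop beyond 5 SD of the untreated control mean, on both duplicate plates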
A number is an active result; i = inactive; nt = not tested or not shown.

SMILES	KCNK3 inh	KCNQ1 act	KCNQ1 block	Kir21 block	hERG protect	KCNK9 block	KCNK9 inh conf	Kir2-1 spec	HEK293 Tl ctr
CC(=O)Nc1ccc(S(=O)(=O)N(CC(=O)Nc2cc(C)on2)Cc2ccc(F)cc2)cc1	i	i	i	i	i	i	nt	nt	nt
CN(CC(=O)Nc1ccc(F)c(F)c1F)C(=O)c1ccc(-n2cncn2)cc1	i	nt	nt	nt	nt	nt	nt	nt	nt
Cc1noc(C)c1CSc1nnc(-c2ccccc2)n1N	i	i	i	i	i	i	nt	nt	nt
CCCN(CCC)CC(C)(C)NS(=O)(=O)c1ccc(Cl)cc1	i	i	i	i	i	i	nt	nt	nt
Cc1ccc(-n2cccn2)c(CN2CCC(CO)(CCc3ccccc3)CC2)c1	i	i	i	i	i	i	nt	nt	nt
O=C1OC(c2ccccc2)=C/C1=C/N1CCCCC1	i	i	i	i	i	i	nt	nt	nt
C#CCOCCOCCOCCNc1nc(N2CCN(C(=O)C([C@@H](C)CC)n3cc(C(N)Cc4ccc(O)cc4)nn3)CC2)nc(N2CCN(C(=O)[C@H](CCC(=O)O)n3cc(C(N)Cc4ccc(O)cc4)nn3)CC2)n1 (some centres undefined)	i	i	i	i	i	i	nt	nt	nt
CCOc1ccccc1C(=O)NCC(=O)Nc1ncccc1C	i	i	i	i	i	i	nt	nt	nt
Cc1ccccc1N1CCN(CCC(=O)Nc2ccc(F)cc2)CC1	i	i	i	i	i	i	nt	nt	nt
Cc1cc(C(=O)NCc2cc(F)cc3c2OCOC3)nn1C	i	i	i	i	i	i	nt	nt	nt
CC(C)CCn1c(SCC(=O)N2CC(=O)Nc3ccccc32)nc2scc(-c3cccs3)c2c1=O	i	i	i	i	i	i	nt	nt	nt
CC(C)(C)NC(=S)NC(=O)C12CC3CCC(CC(C3)C1)C2	i	i	i	i	i	i	i	i	i
Cc1ccc(C(=O)O)cc1N=Cc1cc(Br)cc(Br)c1O	i	i	i	i	i	i	nt	nt	nt
CCC(C(=O)O)N1C(=O)/C(=C/C(C)=C/c2ccccc2)SC1=S (centres undefined)	i	i	i	i	i	i	i	i	i
O=C(Nc1ccc([N+](=O)[O-])cn1)c1cc(-c2cccc(Br)c2)nc2ccccc12	i	i	i	i	i	i	nt	nt	nt
Cc1[nH]c2ccc(F)cc2c1CCN(Cc1ccncc1)C(=S)Nc1cccc(F)c1	i	i	7	i	i	-8.1	36%	i	27%
CN(Cc1ccccc1)C(NC(=O)c1ccco1)C(Cl)(Cl)Cl (centres undefined)	i	i	i	i	i	i	nt	nt	nt
Cc1ccc(C(c2nnnn2C(C)(C)C)N(Cc2ccco2)Cc2cccs2)cc1 (centres undefined)	i	i	i	i	i	-17	66%	i	30%
Oc1ccc(/C=N/n2c(COc3ccccc3)n[nH]c2=S)c(O)c1	i	i	i	i	i	-8.3	48%	i	35%
COc1ccc(NC(=O)CN(C)C(=O)c2cc(-c3ccccc3)nc3ccccc23)cc1	i	i	i	i	i	i	nt	nt	nt
Cc1cc(C)cc(CC2CC(=O)N(c3ccc4c(c3)OCCO4)C2=O)c1 (centres undefined)	i	i	i	i	i	i	i	i	i
CC(C)(C)C(=O)[C@H]1[C@H](c2ccccc2)[C@@]2(N=C(c3ccccc3)OC2=O)C2c3ccccc3C=NN21 (some centres undefined)	i	i	i	i	i	-9.71	29.0%	i	i
CCOc1cc(/C=N/O)cc(Br)c1OCC(=O)NCc1ccccc1	i	i	i	i	i	i	nt	nt	nt
COc1ccc(N2CC(NC(=O)N3CCN(C(=O)c4ccco4)CC3)CC2=O)cc1OC (centres undefined)	i	i	i	i	i	i	nt	nt	nt
Cc1c(Cc2ccccc2)sc(/N=C/c2ccc3ccccc3c2)c1C(N)=O	i	nt	nt	nt	nt	nt	nt	nt	nt
SMILES	KCNK3 inh	KCNQ1 act	KCNQ1 block	Kir21 block	hERG protect	KCNK9 block	KCNK9 inh conf	Kir2-1 spec	HEK293 Tl ctr
O=C(Nc1ccc([N+](=O)[O-])cc1)NN1CCCCCC1	i	nt	nt	nt	nt	nt	nt	nt	nt
Cc1cccc(OCC(=O)N(Cc2ccccc2)c2c(N)n(Cc3ccccc3)c(=O)[nH]c2=O)c1	i	nt	nt	nt	nt	nt	nt	nt	nt
Cc1cccc2sc(NNC(=O)c3ccc(S(=O)(=O)N4CCc5ccccc5C4)cc3)nc12	i	i	i	i	i	i	i	i	i
CCOC(=O)c1c(NC(=O)CSc2c[nH]c3ccccc23)sc2c1CCCC2	i	i	i	i	i	i	i	i	i
CCN(CC)c1ccc(S(=O)(=O)N2CCOCC2)cc1NC(=O)CN1CCc2ccccc2C1	i	i	i	i	i	-10	51%	i	i
O=S(=O)(c1ccc(F)cc1)N1CCN(CC2CC3C=CC2C3)CC1 (centres undefined)	i	i	i	i	i	i	nt	nt	nt
CSc1nc(N2CCOCC2)c2c3c(sc2n1)CCCC3	i	i	i	i	i	i	nt	nt	nt
CCNc1nnc(SCC(=O)NC2CCCCCC2)s1	i	nt	nt	nt	nt	nt	nt	nt	nt
COc1ccc2c(c1)C(CC(=O)NN)CCC2 (centres undefined)	i	nt	nt	nt	nt	nt	nt	nt	nt
Cc1ccc(C(=O)COc2cc(O)c3c(=O)cc(-c4ccccc4)oc3c2)cc1	i	i	i	i	i	i	nt	nt	nt
COc1ccc(NC(=O)Cn2c(-c3ccccc3)cn(-c3ccc(C)cc3)c2=O)cc1	i	i	i	i	i	i	nt	nt	nt
COc1ccc(CCNC(=O)c2cccc(NC(=O)CC3SC(N4CCCCC4)=NC3=O)c2)cc1OC (centres undefined)	i	i	i	i	i	i	nt	nt	nt
Cc1ccc(-c2csc(N3CCN(S(=O)(=O)c4ccc5c(c4)NC(=O)CO5)CC3)n2)cc1	i	i	i	i	i	i	nt	nt	nt
C=CCOC(=O)C1=C(C)OC(N)=C(C#N)C1c1c(C)nn(-c2ccccc2)c1Cl (centres undefined)	-10	i	i	i	i	-8.4	50%	i	34%
CCN(CC)S(=O)(=O)c1cccc(-c2nnc(SCCOc3ccccc3C)o2)c1	i	i	i	i	i	i	i	i	i
Cc1cc(C)cc(Oc2ncnc3c2ncn3Cc2c(Cl)cccc2Cl)c1	i	i	i	i	i	i	i	i	i
CC(C)(C)n1nnnc1C(c1cccs1)N(Cc1cccnc1)Cc1ccccc1Cl (centres undefined)	i	i	i	i	i	-19.2	70.0%	i	54.5%
O=C(Nc1cnn(Cc2ccc(F)cc2)c1)c1cnn2c(C(F)F)cc(-c3ccccc3)nc12	i	i	i	i	i	-13	50%	i	36%
